# Rows were chosen to be rich in hits. Some 1.7% of all compounds tested hit in one or more screens of this group.
# F508del corr: CFTR F508del correction in bronchial cells | 350,000 compounds, 0.36% hits | activity (quench increase), % at 7.58 µM | CFBE cells, YFP halide quenching; stimulated with forskolin plus potentiator P3; % fluorescence drop versus neutral controls;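 active = mean added fluorescence quench of at least 8% versus neutral control, with both replicates also reaching 8%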;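 note: cells transiently co-express mutant CFTR-F508del with the halide-sensitive YFP; corrector assay measuring rescue of mutant channel to the surface after 24 h compound exposure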
# ARNT-TACC3 inh: disrupts binding between human ARNT and TACC3; 390,000 compounds, 0.66% hits; AID 623870; inhibition, % at 9.99 µM; AlphaScreen His-ARNT PAS-B/GST-TACC3 binding, luminescence; TACC3 fragment carries E629A point mutation;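 active = mean inhibition of replicates at least 50% and at least half of replicates each reaching 50%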;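 note: 0% = complete ARNT plus TACC3 wells and 100% = ARNT alone without TACC3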
# CAL PDZ FP-1: blocks peptide binding to human CAL PDZ domain; purified CAL PDZ, TMR-peptide fluorescence polarization, 1 h; 330,000 compounds, 0.02% hits; inhibition, % at 20 µM; Q9HD26;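 active = highest replicate inhibition of at least 40%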;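 note: plate controls were DMSO neutral control wells for no effect and unlabeled competitor peptide control wells for full effect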
#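 material = purified tagged CAL PDZ domain construct (CerCALP) | compound dosing = 20 µM, one dose | times = 1 h at RT | measured by = fluorescence polarization from S- and P-plane intensities, G-factor corrected | read-out = inhibition from polarization loss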
# CAL PDZ FP-2: inhibitors of human CAL PDZ peptide binding; Q9HD26; purified CAL PDZ, TMR-peptide fluorescence polarization, 1 h; inhibition, % at 24.9 µM; 300,000 compounds, 0.92% hits;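 active = mean inhibition of at least 30% with at least half of replicates also reaching 30%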;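 note: 0% = DMSO neutral control and 100% = excess unlabeled competitor peptide PRC23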
# miR-122 sensor: inhibitors of miR-122 in Huh7 cells; Huh7 miR-122 Renilla luciferase sensor, 48 h; neutral wells = 0, positive control = 100; activation (reporter increase), % at 12.5 µM; 340,000 compounds, 0.3% hits; AID 602342;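 active = mean replicate activation score at least 90 and every replicate individually at or above 90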;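 note: higher luciferase means less miR-122 activity so hits act as miR-122 inhibitors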
# PGC1a acetyl inh: lowers PGC1a acetylation signal in U2OS cells. AlphaScreen anti-acetyl-lysine; with virally co-expressed GCN5 acetyltransferase. inhibition, % at 15.6 µM. 350,000 compounds, 0.17% hits;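 active = every replicate shows inhibition of at least 40%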;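 note: 0% = neutral control wells and 100% = positive control wells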
# * hit, by the source's call; u = inconclusive; x = no result given; [ ] = remark or other dose.
SMILES,F508del corr,ARNT-TACC3 inh,CAL PDZ FP-1,CAL PDZ FP-2,miR-122 sensor,PGC1a acetyl inh
CN(C)C(=O)[C@H]1[C@H](CO)[C@H]2Cn3c(ccc(C4=CCCCC4)c3=O)[C@@H]1N2Cc1cccnc1,-1,-1,x,x,-2[16.7 µM],x
c1ccc(-c2nc3ccccc3[nH]2)cc1,-1,-2,-1,1,3,0
O=C(NNS(=O)(=O)c1ccccc1)C1CC(c2cccnc2)=NO1 (stereo unspecified),-3,-3,-1,3,x,-1
CO[C@H]1CN(C)C(=O)c2cc(NC(C)=O)ccc2OC[C@@H](C)N(Cc2cccnc2)C[C@H]1C,1,11,x,x,18[16.7 µM],2
Cc1ccccc1Nc1c(-c2ccccn2)nc2ccccn12,3,59*,0,82*,-4,3
COc1ccc(C#Cc2ccc3c(c2)[C@H]2[C@H](CCN2C(=O)c2cccc(F)c2)[C@@H](CO)N3)cc1,-1,-3,x,x,13[16.7 µM],3
Cc1noc(C)c1NC(=O)Nc1cccc2c1O[C@H](CN(C)S(=O)(=O)c1cn(C)cn1)[C@@H](C)CN([C@@H](C)CO)C2=O,-3,-1,x,x,-1[16.7 µM],16
CCNc1nc(NCC)nc(OCC(=O)O)n1,1,-7,-2,0,-1,2
COc1cc(C2C=C(c3cccs3)Nc3ncnn32)cc(OC)c1OC (stereo unspecified),x,0,1,33*,x,12
CSc1ccccc1C(=O)NCCCn1ccnc1,-1,-1,17,61*,-10,16
O=C(CCc1ccccc1F)N1CCN(c2ccc(C(F)(F)F)cn2)CC1,2,-3,-1,45*,x,x
O=C(CN1C(=O)NC(c2ccc(F)cc2)C1=O)NC1CCCCC1 (stereo unspecified),x,-6,-1,88*,x,x
O=C(C[C@H]1CC[C@@H]2[C@H](COC[C@@H](O)CN2S(=O)(=O)c2cccc(Cl)c2)O1)NCCCN1CCOCC1,3,6,x,x,1[16.7 µM],-4
COc1ccccc1C#Cc1ccc2c(c1)O[C@@H](CN(C)Cc1cccnc1)[C@H](C)CN([C@@H](C)CO)S2(=O)=O,9.5*,-5,x,x,-18[16.7 µM],44*
C/C(=N\NC(=O)C1CCCN(S(=O)(=O)c2ccccc2)C1)c1ccccn1 (stereo unspecified),x,53*,-2,-2,-7,3
O=C(Nc1ccccc1)c1ccc(S(=O)(=O)NCc2ccco2)cc1,x,-2,-1,39*,26,9
Clc1ccc2ccc3cccnc3c2n1,2,15,-1,2,-11,-1
Nc1ccc(S(=O)(=O)NCc2ccccn2)cc1,-1,0,-1,-2,1,10
CS(=O)(=O)N1CCCC(C(=O)NCc2ccccn2)C1 (stereo unspecified),1,23,-2,0,x,47*
O=C1/C(=C/c2ccc(N3CCOCC3)o2)SC(=Nc2ccccc2)N1CCc1c[nH]c2ccccc12,x,8,-2,-6,-29,62*
COc1ccc(-c2cnc3c(c2)C(=O)N([C@H](C)CO)C[C@H](C)[C@H](CN(C)S(=O)(=O)c2ccc(F)cc2)O3)cc1,6,3,x,x,-7[16.7 µM],-25
COc1cccc(S(=O)(=O)Nc2ccc3c(c2)[C@H]2C[C@H](CC(=O)NCCc4ccccc4)O[C@@H](CO)[C@H]2O3)c1,4,-1,x,x,18[16.7 µM],-8
O=C(C[C@H]1CC[C@@H]2[C@H](COC[C@@H](O)CN2C(=O)Nc2cccc(Cl)c2)O1)NCC1CCCCC1,-4,3,x,x,-8[16.7 µM],17
CC(=O)c1cc(C(=O)Nc2ccc3ccccc3c2)c(C)o1,-3,0,-1,x,-5,x
Cc1ccc(S(=O)(=O)Nc2cccc3c2O[C@@H](CN(C)S(C)(=O)=O)[C@@H](C)CN([C@@H](C)CO)C3=O)cc1,-2,43,x,x,13[16.7 µM],10
SMILES,F508del corr,ARNT-TACC3 inh,CAL PDZ FP-1,CAL PDZ FP-2,miR-122 sensor,PGC1a acetyl inh
CC1(C)CC2(CCCN(CC(O)(c3ccccc3)c3ccccc3)C2)CCO1 (stereo unspecified),1,-8,0,86*,-13,-18
CCC(=O)N1C[C@H](C)[C@H](OC)CN(C)C(=O)c2cc(NC(=O)NC(C)C)ccc2OC[C@@H]1C,-2,2,x,x,-1[16.7 µM],-9
COc1cccc(/C=N/Nc2nc3ccccc3[nH]2)c1OC,0,0,-1,-4,x,x
CC1CCN(S(=O)(=O)c2ccc(Oc3ccc([N+](=O)[O-])cc3)cc2)CC1,x,0,0,x,2,54*
Cc1ccc(-c2cnc3c(c2)C(=O)N([C@@H](C)CO)C[C@@H](C)[C@H](CN(C)C)O3)cc1,-3,-3,x,x,-3[16.7 µM],109*
COc1cc(OC)cc(C(=O)NNC(=S)NC2CC2)c1,-1,-7,0,57*,x,x
Cc1noc(C)c1NC(=O)N(C)C[C@H]1Oc2ccc(NS(=O)(=O)c3c(C)noc3C)cc2CC(=O)N([C@@H](C)CO)C[C@H]1C,0,-15,x,x,19[16.7 µM],14
COc1cccc(S(=O)(=O)N[C@@H]2CC[C@@H](CC(=O)NC3CCC3)O[C@@H]2CO)c1,2,-31,x,x,x,3
Cc1ccc(-n2[nH]c(C)c(/C=N/NC(=O)c3ccc(O)cc3O)c2=O)cc1,x,62*,-1,-2,6,1
CN(Cc1cccc(F)c1)C(=O)c1ccc2c(=O)n3c(nc2c1)CCC3,0,-4,0,65*,-3,x
O=C(Nc1ccccc1)c1cn2ccccc2n1,-1,41,-1,-2,0,-2
COc1cc(-c2cc(C(=O)N(C)Cc3ccccc3)c3ccccc3n2)cc(OC)c1OC,-1,-1,-3,-8,11,-4
CCCNC(=O)N1CC2(CN(Cc3ccc(OC)cc3)C2)c2c(n(C)c3cc(OC)ccc23)[C@H]1CO,5,x,x,x,x,-25
O=C(Nc1ccccc1)N[C@H]1CC[C@@H](CCn2cc(-c3ccccc3F)nn2)O[C@H]1CO,0,x,x,x,x,-2
Cc1noc(C)c1S(=O)(=O)Nc1ccc2c(c1)C(=O)N([C@@H](C)CO)C[C@H](C)[C@@H](CN(C)C(=O)C1CCCCC1)OCCCC[C@H](C)O2,-8,15,x,x,-9[16.7 µM],-5
C[N+](C)(C)CCCN(Cc1ccc2c(c1)OCO2)C(=O)NC1CCCCC1,-2,-5,0,41*,x,3
COc1cc(NS(=O)(=O)c2cc3c(cc2C)NC(=O)CO3)cc(OC)c1,0,8,-2,x,101*,-2
CCn1c(SCC(=O)Nc2ccc(OC)c(OC)c2)nnc1-c1cccs1,x,x,-1,-2,68,u
O=S(=O)(Cc1ccccc1)N1CCCCN2[C@H](C1)[C@@H](c1ccc(C#Cc3ccccc3)cc1)[C@@H]2CO,8.0*,7,x,x,32[16.7 µM],-25

# Screens: PubChem BioAssay, Broad Institute
